HSF1 activator = HSF-1 activators, primary screen, NIH3T3-HGL cells, MG132 stress, luminescence, single point; activation, % at 9 µM; NIH3T3-HGL HSF-1 luciferase reporter, 8 h; 100% = twice DMSO control signal; actives 1.7% (n = 300,000);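 active means mean replicate activation of at least 50% with a set share of replicates each reaching 50%; inconclusive means only one of those two conditions met; inactive means mean below 50% and too few replicates reaching it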;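 further: 0% = median of the neutral control wells and 100% = twice that signal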
Lmaj promast = Leishmania major promastigote growth inhibition, primary screen; Leishmania major promastigotes, resazurin fluorescence viability; inhibition, % at 10 µM; actives 9% (n = 200,000); AID 1063, 2008; in the data active means inhibition above about 50%;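 further: promastigotes grown with compound for 44 hours at 28 °C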
HSF1 inh = HSF1 inhibitors in luciferase reporter cells, primary screen, cell-based, NIH3T3, luminescence; activity change, negative = inhibition, % at 7.5 µM (by protocol); actives 0.77% (n = 300,000); NIH3T3-HGL HSE-luciferase, MG132-induced, luminescence 8 h; hits give low values;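 active means more than half of replicate wells show activity change below -50%, luminescence cut by over half; inconclusive means some wells, but at most half, below -50%; inactive means no replicate well below -50%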;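 further: luciferase reports HSF-1 transcriptional activity via heat shock element; 0% = median of DMSO wells and -100% = zero luminescence signal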
T cruzi repl = inhibitors of intracellular T. cruzi growth, primary screen, luminescence, NIH3T3 host cells | T. cruzi beta-gal in NIH3T3, 90 h | inhibition, % (concentration not given with the values) | actives 1.4% (n = 300,000);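 active means mean inhibition across valid replicates above about 55%, limit read from the data; inconclusive means mean below that limit but half or more replicates reach it; inactive means mean below it, under half of replicates reach it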;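 further: signal also drops with host cell toxicity which is not excluded here; 0% = plate median of DMSO wells and 100% = zero luminescence signal; higher percent means less beta-gal luminescence so fewer parasites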
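Incubation – ≥90 h infection period, 3 h prior cell attachment · System – NIH/3T3 fibroblasts plus reporter T. cruzi · Doses – compound pinned at 50 nL/well, DMSO · Read-out basis – percent inhibition of parasite-derived β-gal signal · Signal – luminescent β-galactosidase signal after 60 min lysis · Also added – 5000 T. cruzi trypomastigotes/well · Medium – Low-serum DMEM with 2% FBS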
Hsp70 activator = Hsp70 transcriptional activators, primary screen, cell-based, HeLa, Hsp70 promoter luciferase, luminescence, 10 µM | activation, % at 10 µM | HeLa Hsp70 promoter luciferase reporter; scaled: vehicle 0, proteasome-inhibitor control 100% | actives 0.04% (n = 200,000);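 active means activation above the mean across all tested compounds plus 3 SD, cutoff set per campaign, cut at about 5.5% in these data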;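 further: 100% = MG132 at 30 µM as the positive control and 0% = DMSO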
Numbers without * were called inactive. The full list was thinned out, with hits kept by preference.

`COc1ccc2[nH]cc(C(=O)CN3CCCC(C)C3)c2c1` (stereo not given) gave HSF1 activator 11.8, Lmaj promast -4.3, HSF1 inh 1.5, T cruzi repl -8.3 and Hsp70 activator -0.4.
Screening Fc1cc(Cl)ccc1NC1=NCCCCC1 returned HSF1 activator -44.9, HSF1 inh -35.3 and T cruzi repl 7.7.
Screening Cc1ccc(NC(=O)COc2ccccc2C(=O)Nc2ccccc2)cc1Cl returned HSF1 activator 12.2, Lmaj promast 4.5, HSF1 inh 25.1, T cruzi repl 24.6 and Hsp70 activator -0.3.
`CC(=O)Nc1ccc(C(=O)OCc2ccc(Cl)c(Cl)c2)cc1` gave HSF1 activator 56.9*, Lmaj promast 62.0*, HSF1 inh 22.4, T cruzi repl 1.2 and Hsp70 activator -0.4.
Screening O=C(Nc1ccc2c(c1)OCCO2)c1ccccc1F returned HSF1 activator 20.5, Lmaj promast -9.2, HSF1 inh 0.3, T cruzi repl -16.0 and Hsp70 activator 0.1.
For CN(C)CCCN(C(=O)c1cc2ccccc2oc1=O)c1nc2ccc(F)cc2s1 the results were HSF1 activator -26.8, Lmaj promast 0.7, HSF1 inh -18.3, T cruzi repl 43.8 and Hsp70 activator -0.3.
Cc1ccnc2nc(C(=O)OCC(=O)NC(=O)NCc3ccco3)nn12 was read as HSF1 activator -5.9, Lmaj promast -4.4, HSF1 inh -2.1, T cruzi repl -11.6 and Hsp70 activator 0.0.
Screening O=S(=O)(Cc1cc(-c2ccccc2Cl)no1)c1ccccc1 returned HSF1 activator 71.5*, Lmaj promast 6.5, HSF1 inh 41.2, T cruzi repl -2.3 and Hsp70 activator 0.3.
For CC1CC(C)CN(C(=O)c2ccc3c(c2)N(Cc2ccccc2)CCS3)C1 (stereo not given) the results were HSF1 activator 64.0*, Lmaj promast 36.8, HSF1 inh 35.1, T cruzi repl 42.8 and Hsp70 activator -0.2.
Screening CCc1cc(C(=O)c2ccccc2OC)c(N)s1 returned HSF1 activator -4.4, Lmaj promast 17.5, HSF1 inh 3.8, T cruzi repl 23.0 and Hsp70 activator -0.4.
For CC(NC(=S)NCCCN1CCOCC1)C1CC2CCC1C2 (stereo not given) the results were Lmaj promast 87.0* and Hsp70 activator -0.4.
For O=C(NC(=S)Nc1ccc(F)cc1)c1ccc2c(c1)OCCO2 the results were HSF1 activator -73.2, Lmaj promast -1.6, HSF1 inh -67.9*, T cruzi repl 7.2 and Hsp70 activator 0.1.
Screening CC(C)c1ccccc1NC(=S)N1CCN(Cc2ccc3c(c2)OCO3)CC1 returned HSF1 activator 2.4, Lmaj promast 76.9*, HSF1 inh 1.4, T cruzi repl 13.7 and Hsp70 activator -0.5.
Screening NC(=O)c1ccc(N=Cc2ccc([N+](=O)[O-])s2)cc1 returned Lmaj promast 100.4* and Hsp70 activator -0.1.
For COc1cccc(-c2cc(C(=O)N/N=C/c3ccco3)c3ccccc3n2)c1 the results were HSF1 activator 34.6, HSF1 inh 26.1 and T cruzi repl -2.2.
`Cc1cccc(Nc2c([N+](=O)[O-])cc(C(=O)N3CC(=O)Nc4ccccc43)cc2[N+](=O)[O-])c1` gave HSF1 activator 26.2, Lmaj promast 81.7*, HSF1 inh 16.6, T cruzi repl 83.9* and Hsp70 activator 0.1.
For Cc1cccc(NC(=O)N(Cc2nc3ccccc3c(=O)[nH]2)C2CCCC2)c1 the results were HSF1 activator 30.3, Lmaj promast 11.7, HSF1 inh 18.1, T cruzi repl -2.3 and Hsp70 activator -0.1.
`O=C(CCCC(=O)N1CCN(c2ccc([N+](=O)[O-])cc2)CC1)c1ccccc1` gave HSF1 activator 17.5, Lmaj promast 85.9*, HSF1 inh 4.7, T cruzi repl -14.9 and Hsp70 activator -0.2.
For COc1ccc(-c2[nH]ncc2-c2ccc(Cl)cc2)c(O)c1 the results were HSF1 activator 22.7, Lmaj promast 25.2, HSF1 inh 16.9, T cruzi repl -5.9 and Hsp70 activator 0.0.
COCCOC1CCN(C(=O)c2cc(COc3ccc(-n4cncn4)cc3)on2)CC1 was read as HSF1 activator -12.0, HSF1 inh -15.3 and T cruzi repl -3.6.
CCOc1ccccc1NC(=O)c1cc(-c2ccncc2)nc2c(Cl)cccc12 was read as HSF1 activator 5.1, Lmaj promast 25.1, HSF1 inh 5.1, T cruzi repl 57.1* and Hsp70 activator -0.4.
`CC(=O)Nc1nc(COc2ccccc2)cs1` gave HSF1 activator -3.9, Lmaj promast -6.2, HSF1 inh 11.5, T cruzi repl 4.5 and Hsp70 activator 0.3.
For Cc1ccccc1NCc1nc2ccccc2n1C the results were HSF1 activator inconclusive, HSF1 inh 36.7 and T cruzi repl 9.8.
Screening Cc1ccccc1NC(=O)CSc1nc2ccccc2c(=O)n1CC1CCCO1 (stereo not given) returned HSF1 activator 8.9, HSF1 inh 4.2 and T cruzi repl 24.7.
`CC(Oc1ccc(Cl)cc1)C(=O)NCCCn1ccnc1` (stereo not given) gave HSF1 activator -5.2, Lmaj promast -3.1, HSF1 inh -3.5, T cruzi repl 0.2 and Hsp70 activator -0.5.
COc1cccc(CNC(=O)CCC2CCCN(C/C=C/c3ccccc3OC)C2)c1 (stereo not given) was read as HSF1 activator 16.6, Lmaj promast 30.9, HSF1 inh 10.1, T cruzi repl 66.1* and Hsp70 activator -0.4.
Screening CCCC(c1nnnn1Cc1ccc(F)cc1)N1CCN(C2CCCCC2)CC1 (stereo not given) returned HSF1 activator -24.5, Lmaj promast 71.6*, HSF1 inh -6.1, T cruzi repl 21.4 and Hsp70 activator -0.4.
`Cc1ccc(S(=O)(=O)/N=C2/C=C(Sc3ncn[nH]3)C(=O)c3ccccc32)cc1` gave Lmaj promast 99.9* and Hsp70 activator 0.1.
`Cc1cc(=O)n2[nH]c(-c3ccc(C(C)(C)C)cc3)cc2n1` gave HSF1 activator 18.9, Lmaj promast 100.0*, HSF1 inh -9.0, T cruzi repl 63.1* and Hsp70 activator -0.2.
O=C(Nc1ccc(-n2ccc(C(F)(F)F)n2)cc1)Nc1cccc(Cl)c1 was read as HSF1 activator 11.6, HSF1 inh 8.4 and T cruzi repl 62.1*.

Screening results as filed in PubChem BioAssay.
